Assay results taken from ChEMBL document CHEMBL2040809, “Synthesis and biological activity evaluation of cytidine-5'-deoxy-5-fluoro-N-[(alkoxy/aryloxy)] carbonyl-cyclic 2',3'-carbonates” (Eur J Med Chem, 2012).
≈ marks a conversion by molar mass, not a printed value.

Columns and labels:
[1] = test system: NCI-H69; assay: Cytotoxicity against human NCI-H69 cells after 3 days MTT assay; type: functional, cell-based; conditions: NCI-H69, 72 h
Method in brief: (§1)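 Cells held as monolayers in DMEM with 10% supplement. Seeded in 96-well plates on day 0 at densities set by doubling time: 1 × 10⁴/mL for HeLa and NCI-69, 2 × 10⁴/mL for MCF-7, 3 × 10⁴/mL for PZ-HPV-7. Five dilutions (10⁻⁸–5 × 10⁻⁶ mol/l), freshly prepared, added for 72 h. Growth read by MTT (succinate dehydrogenase activity); IC50 derived.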

[2] = Cytotoxicity against human PZ-HPV-7 cells after 3 days MTT assay; type: functional, cell-based; conditions: 72 h; method in brief: as §1
[3] = test system: MCF7; assay: Cytotoxicity against human MCF7 cells after 3 days MTT assay; type: functional, cell-based; conditions: MCF7, 72 h; method in brief: as §1
[4] = test system: HeLa; assay: Cytotoxicity against human HeLa cells after 3 days MTT assay; type: functional, cell-based; conditions: 72 h; method in brief: as §1
[5] = test system: Salmonella typhimurium; assay: Mutagenic activity in Salmonella typhimurium TA1535 at 0.312 to 5 mg/plate preincubated for 20 mins before addition in presence of liver S9 mixture; type: toxicity, organism-based; conditions: salmonella enterica subsp. enterica serovar typhimurium
Method in brief: (§2)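 Pre-incubation trial (Trial II) with histidine-dependent auxotrophs. Test solution is pre-incubated with bacterial suspension and S9 mix (10% v/v) or substitution buffer before plating on selective agar. Revertant colonies are counted against the concurrent vehicle control. Triplicate plates per dose and per control (negative, vehicle, positive reference mutagens).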

[6] = test system: Salmonella typhimurium; assay: Mutagenic activity in Salmonella typhimurium TA1535 at 0.312 to 5 mg/plate preincubated for 20 mins before addition in absence of liver S9 mixture; type: toxicity, organism-based; conditions: salmonella enterica subsp. enterica serovar typhimurium; method in brief: as §2
[7] = test system: Salmonella typhimurium; assay: Mutagenic activity in Salmonella typhimurium TA1537 at 0.312 to 5 mg/plate preincubated for 20 mins before addition in presence of liver S9 mixture; type: toxicity, organism-based; conditions: salmonella enterica subsp. enterica serovar typhimurium; method in brief: as §2
[8] = test system: Salmonella typhimurium; assay: Mutagenic activity in Salmonella typhimurium TA1537 at 0.312 to 5 mg/plate preincubated for 20 mins before addition in absence of liver S9 mixture; type: toxicity, organism-based; conditions: salmonella enterica subsp. enterica serovar typhimurium; method in brief: as §2
[9] = test system: Salmonella typhimurium; assay: Mutagenic activity in Salmonella typhimurium TA98 at 0.312 to 5 mg/plate preincubated for 20 mins before addition in presence of liver S9 mixture; type: toxicity, organism-based; conditions: salmonella enterica subsp. enterica serovar typhimurium; method in brief: as §2
[10] = test system: Salmonella typhimurium; assay: Mutagenic activity in Salmonella typhimurium TA98 at 0.312 to 5 mg/plate preincubated for 20 mins before addition in absence of liver S9 mixture; type: toxicity, organism-based; conditions: salmonella enterica subsp. enterica serovar typhimurium; method in brief: as §2
[11] = test system: Salmonella typhimurium; assay: Mutagenic activity in Salmonella typhimurium TA100 at 0.312 to 5 mg/plate preincubated for 20 mins before addition in presence of liver S9 mixture; type: toxicity, organism-based; conditions: salmonella enterica subsp. enterica serovar typhimurium; method in brief: as §2
[12] = test system: Salmonella typhimurium; assay: Mutagenic activity in Salmonella typhimurium TA100 at 0.312 to 5 mg/plate preincubated for 20 mins before addition in absence of liver S9 mixture; type: toxicity, organism-based; conditions: salmonella enterica subsp. enterica serovar typhimurium; method in brief: as §2
[13] = test system: Salmonella typhimurium; assay: Mutagenic activity in Salmonella typhimurium TA102 at 0.312 to 5 mg/plate preincubated for 20 mins before addition in presence of liver S9 mixture; type: toxicity, organism-based; conditions: salmonella enterica subsp. enterica serovar typhimurium; method in brief: as §2
[14] = test system: Salmonella typhimurium; assay: Mutagenic activity in Salmonella typhimurium TA1535 at 0.312 to 5 mg/plate measured after incubation of upside down for 48 hrs in presence of liver S9 mixture; type: toxicity, organism-based; conditions: salmonella enterica subsp. enterica serovar typhimurium, s9, 48 h
Method in brief: (§3)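 Plate incorporation trial (Trial I) with histidine-dependent auxotrophs. Revertant colonies are counted against the concurrent vehicle control. Each dose and each control, including negative, vehicle and positive reference mutagens, run in triplicate plates.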

[15] = test system: Salmonella typhimurium; assay: Mutagenic activity in Salmonella typhimurium TA1535 at 0.312 to 5 mg/plate measured after incubation of upside down for 48 hrs in absence of liver S9 mixture; type: toxicity, organism-based; conditions: salmonella enterica subsp. enterica serovar typhimurium; method in brief: as §3
[16] = test system: Salmonella typhimurium; assay: Mutagenic activity in Salmonella typhimurium TA1537 at 0.312 to 5 mg/plate measured after incubation of upside down for 48 hrs in presence of liver S9 mixture; type: toxicity, organism-based; conditions: salmonella enterica subsp. enterica serovar typhimurium, s9, 48 h; method in brief: as §3
[17] = test system: Salmonella typhimurium; assay: Mutagenic activity in Salmonella typhimurium TA1537 at 0.312 to 5 mg/plate measured after incubation of upside down for 48 hrs in absence of liver S9 mixture; type: toxicity, organism-based; conditions: salmonella enterica subsp. enterica serovar typhimurium; method in brief: as §3
[18] = test system: Salmonella typhimurium; assay: Mutagenic activity in Salmonella typhimurium TA98 at 0.312 to 5 mg/plate measured after incubation of upside down for 48 hrs in presence of liver S9 mixture; type: toxicity, organism-based; conditions: salmonella enterica subsp. enterica serovar typhimurium, s9, 48 h; method in brief: as §3
[19] = test system: Salmonella typhimurium; assay: Mutagenic activity in Salmonella typhimurium TA98 at 0.312 to 5 mg/plate measured after incubation of upside down for 48 hrs in absence of liver S9 mixture; type: toxicity, organism-based; conditions: salmonella enterica subsp. enterica serovar typhimurium; method in brief: as §3
[20] = test system: Salmonella typhimurium; assay: Mutagenic activity in Salmonella typhimurium TA100 at 0.312 to 5 mg/plate measured after incubation of upside down for 48 hrs in presence of liver S9 mixture; type: toxicity, organism-based; conditions: salmonella enterica subsp. enterica serovar typhimurium, s9, 48 h; method in brief: as §3
[21] = test system: Salmonella typhimurium; assay: Mutagenic activity in Salmonella typhimurium TA100 at 0.312 to 5 mg/plate measured after incubation of upside down for 48 hrs in absence of liver S9 mixture; type: toxicity, organism-based; conditions: salmonella enterica subsp. enterica serovar typhimurium; method in brief: as §3
[22] = test system: Salmonella typhimurium; assay: Mutagenic activity in Salmonella typhimurium TA102 at 0.312 to 5 mg/plate measured after incubation of upside down for 48 hrs in presence of liver S9 mixture; type: toxicity, organism-based; conditions: salmonella enterica subsp. enterica serovar typhimurium, s9, 48 h; method in brief: as §3
[23] = test system: Salmonella typhimurium; assay: Mutagenic activity in Salmonella typhimurium TA102 at 0.312 to 5 mg/plate preincubated for 20 mins before addition in absence of liver S9 mixture; type: toxicity, organism-based; conditions: salmonella enterica subsp. enterica serovar typhimurium; method in brief: as §2
[24] = test system: Salmonella typhimurium; assay: Mutagenic activity in Salmonella typhimurium TA102 at 0.312 to 5 mg/plate measured after incubation of upside down for 48 hrs in absence of liver S9 mixture; type: toxicity, organism-based; conditions: salmonella enterica subsp. enterica serovar typhimurium; method in brief: as §3
[25] = test system: L1210; assay: Antitumor activity against mouse L1210 cells xenografted in BDF-1 mouse assessed as increase in mean survival time at 1.5 mmol/kg, po qd for 2 weeks; type: functional
Method in brief: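 Male BDF-1 mice inoculated intraperitoneally on day 0 with L1210 leukemia cells (1 × 10⁶/mL). Cells were kept in RPMI 1640 with 10% fetal bovine serum at 37 °C, 5% CO₂, subcultured once or twice weekly, and resuspended in PBS. Compounds were given orally, with maximum doses set from acute toxicity. Read-out was mean survival time versus untreated control.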

[26] = test system: L1210; assay: Antitumor activity against mouse L1210 cells xenografted in BDF-1 mouse assessed as increase in mean survival time at 0.16 mmol/kg, po administered 5 days in a week for 3 weeks
[27] = test system: L1210; assay: Antitumor activity against mouse L1210 cells xenografted in BDF-1 mouse assessed as increase in mean survival time at 0.080 mmol/kg, po administered 5 days in a week for 3 weeks

| Compound | IC50 [1] | IC50 [2] | IC50 [3] | IC50 [4] | Activity [5] | Activity [6] | Activity [7] | Activity [8] | Activity [9] | Activity [10] | Activity [11] | Activity [12] | Activity [13] | Activity [14] | Activity [15] | Activity [16] | Activity [17] | Activity [18] | Activity [19] | Activity [20] | further results |
| --- | --- | --- | --- | --- | --- | --- | --- | --- | --- | --- | --- | --- | --- | --- | --- | --- | --- | --- | --- | --- | --- |
| CCCCCOC(=O)Nc1nc(=O)n([C@@H]2O[C@H](C)[C@H]3OC(=O)O[C@H]32)cc1F | 180 µg/mL (≈ 467 µM) | 140 µg/mL (≈ 363 µM) | 80 µg/mL (≈ 208 µM) | 0.08 µg/mL (≈ 0.208 µM) | Non-toxic | Non-toxic | Non-toxic | Non-toxic | Non-toxic | Non-toxic | Non-toxic | Non-toxic | Non-toxic | Non-toxic | Non-toxic | Non-toxic | Non-toxic | Non-toxic | Non-toxic | Non-toxic | Activity [21]: Non-toxic; Activity [22]: Non-toxic; Activity [23]: Non-toxic; Activity [24]: Non-toxic; MST [25]: 17.3 days |
| CCCCCOC(=O)Nc1nc(=O)n([C@@H]2O[C@H](C)[C@@H](O)[C@H]2O)cc1F [CAPECITABINE] | 300 µg/mL (≈ 835 µM) | 160 µg/mL (≈ 445 µM) | 710 µg/mL (≈ 1980 µM) | 0.05 µg/mL (≈ 0.139 µM) | Non-toxic | Non-toxic | Non-toxic | Non-toxic | Non-toxic | Non-toxic | Non-toxic | Non-toxic | Non-toxic | Non-toxic | Non-toxic | Non-toxic | Non-toxic | Non-toxic | Non-toxic | Non-toxic | Activity [21]: Non-toxic; Activity [22]: Non-toxic; Activity [23]: Non-toxic; Activity [24]: Non-toxic; MST [25]: 12.8 days; MST [26]: 19.6 days; MST [27]: 20.3 days |
